Measurements reported in ChEMBL document CHEMBL2380239, “Novel ROS-activated agents utilize a tethered amine to selectively target acute myeloid leukemia” (Bioorg Med Chem Lett, 2013).

Columns and labels:
[1] = tested on: HeLa; test: Cytotoxicity against human HeLa cells after 48 hrs by MTT assay; assay type: functional, cell-based
[2] = Therapeutic index, ratio of IC50 for human CD34-positive blood stem/progenitor cells to IC50 for human MA9.3 cells; conditions: CD34-positive blood stem/progenitor cells versus MA9.3 cells, read-out: Ratio IC50
Procedure, shortened: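 Cytotoxicity was measured in parallel on non-cancerous human CD34+ blood stem/progenitor cells (UCB) and on the MA9.3 AML line, which was made by introducing the MLL-AF9 oncogene into human CD34+ cells. The index is IC50 in CD34+ cells divided by IC50 in MA9.3, reported as mean ± error.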

[3] = Cytotoxicity against human CD34-positive blood stem/progenitor cells after 48 hrs by MTT assay; assay type: cell-based
Procedure, shortened: (§1)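 Non-transformed human CD34+ blood stem/progenitor cells from umbilical cord blood were run alongside MA9.3, an AML line made by introducing the MLL-AF9 oncogene into human CD34+ cells. IC50 was determined on each cell type. Therapeutic index is the ratio between the MA9.3 and CD34+ IC50 values.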

[4] = Cytotoxicity against human MA9.3 cells after 48 hrs by MTT assay; assay type: functional, cell-based; procedure, shortened: as §1

Row | Structure (SMILES) | IC50 [1] [µM] | selectivity ratio [2] | IC50 [3] [µM] | IC50 [4] [µM]
1 | CN(C(=O)COc1ccc(O)cc1)c1ccccc1 | > 125 | – | – | –
2 | Nc1ccn([C@@H]2O[C@H](CO)[C@@H](O)[C@@H]2O)c(=O)n1 [CYTARABINE] | – | 0.6 | 0.59 | 0.92
3 | CN(CCCCOc1ccc(O)cc1)c1ccccc1 | 12 | – | – | –
4 | CCN(CCCOc1ccc(O)cc1)c1ccccc1 | 14 | – | – | –
